Sampled rows, rich in hits. Any-hit rate of the full collection: about 4.7%.
GAA850 FXN act = FXN promoter activators, primary screen, cell-based, luciferase luminescence, HEK293 lucGAA850 | activation, % at 6 µM | HEK293 lucGAA850 FXN promoter luciferase reporter, 24 h; percent of 10 µM SAHA response | AID 540364, 2011 | 0.56% of 360,000 active;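 active = activation above the average of all compounds screened plus 3 SD, cutoff fixed separately per campaign, cut at about 7.5% in these data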;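 note: 0% = DMSO wells and 100% = 10 µM SAHA wells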
MC4R ag barr = MC4R agonists recruiting beta-arrestin, primary screen, cell-based, luminescence, agonist arm of biased-ligand search | activation, % at 8.9 µM | AID 540308, 2011 | U2OS MC4R beta-arrestin complementation; percent of melanotan II response, DMSO zero | 0.98% of 360,000 active;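 active = activation above a per-plate cutoff, the mean activation of sample wells on that plate plus 3 SD, cut at about 8% in these data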
m5-HT2A agonist = mouse Htr2a agonists via beta-arrestin recruitment, primary screen, cell-based, luminescence | 5-hydroxytryptamine receptor 2A (Mus musculus), P35363 | 0.66% of 360,000 active | CHO-K1 mHTR2A beta-arrestin complementation; percent of 30 µM serotonin response | activation, % at 7.6 µM;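 active = activation above a run cutoff, the mean activation of all tested compounds plus 3 SD, cut at about 14% in these data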;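 note: 0% = plate median of compound wells and 100% = 30 µM serotonin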
AHR act = AHR activators, primary screen, cell-based, luminescence, luciferase reporter, human | 2.5% of 320,000 active | AHR-responsive luciferase reporter cells | AID 2796, 2010 | activation, % at 5 µM; in the data active = activation above about 47%;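 note: 0% = vehicle wells and 100% = reference agonist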
Target sequence (P35869 whole entry, looked up): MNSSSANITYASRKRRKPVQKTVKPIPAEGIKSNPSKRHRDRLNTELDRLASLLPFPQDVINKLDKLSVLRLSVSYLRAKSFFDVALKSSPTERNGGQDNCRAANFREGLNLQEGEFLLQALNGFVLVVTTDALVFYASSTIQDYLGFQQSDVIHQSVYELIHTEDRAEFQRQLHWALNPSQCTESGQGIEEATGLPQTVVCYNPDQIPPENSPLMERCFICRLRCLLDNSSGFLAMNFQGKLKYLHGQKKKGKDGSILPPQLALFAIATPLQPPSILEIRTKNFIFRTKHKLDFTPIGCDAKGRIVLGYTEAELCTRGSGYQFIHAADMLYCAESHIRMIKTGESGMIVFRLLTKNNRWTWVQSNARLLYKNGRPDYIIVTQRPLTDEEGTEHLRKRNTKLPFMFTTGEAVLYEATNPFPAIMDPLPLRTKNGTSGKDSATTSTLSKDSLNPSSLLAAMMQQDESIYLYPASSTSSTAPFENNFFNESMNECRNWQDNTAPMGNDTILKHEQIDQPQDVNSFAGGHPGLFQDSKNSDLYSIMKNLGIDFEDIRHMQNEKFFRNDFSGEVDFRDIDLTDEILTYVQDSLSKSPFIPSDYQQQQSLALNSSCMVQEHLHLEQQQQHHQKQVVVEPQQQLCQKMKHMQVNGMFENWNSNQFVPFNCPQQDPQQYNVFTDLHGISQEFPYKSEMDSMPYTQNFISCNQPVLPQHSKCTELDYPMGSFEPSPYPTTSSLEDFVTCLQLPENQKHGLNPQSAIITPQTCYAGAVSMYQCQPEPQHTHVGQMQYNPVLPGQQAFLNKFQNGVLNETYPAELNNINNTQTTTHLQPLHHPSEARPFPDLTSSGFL
MC4R antag cAMP = MC4R antagonists of cAMP signaling, primary screen, cell-based, TR-FRET, antagonist arm of biased-ligand search; Melanocortin receptor 4 (Homo sapiens), P32245; MC4R-expressing cells, MTII-stimulated cAMP, LANCE TR-FRET; inhibition, % at 6.5 µM; 0.48% of 360,000 active;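 active = inhibition above its plate's cutoff, the mean of tested wells on that plate plus 3 SD, cut at about 29% in these data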;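 note: 0% = Melanotan II alone and 100% = Melanotan II plus saturating MCL0020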
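system = U2OS cells with stable human MC4R expression | also added = Melanotan II challenge after compound preincubation | dosing = one concentration, 6.5 µM nominal | incubation = compound 30 min, challenge 1 h, detection 1 h | measured by = TR-FRET with Eu-cAMP and labeled anti-cAMP, 671 nm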
AHR act confirm = AHR activators, confirmation, cell-based, luminescence, luciferase reporter, human; shares compounds with AHR act; human cells, AHR-responsive luciferase reporter; activation, % at 9 µM; 87% of 2,300 active; in the data active = activation above about 49%;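 note: HepG2 hepatoma cells carrying a DRE-driven firefly luciferase reporter; 0% = vehicle wells and 100% = reference agonist wells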
PXR counter = human PXR activators, counter-screen for AHR activator project, cell-based, luciferase luminescence; shares compounds with AHR act; cell-based PXR reporter; activation, % at 11.6 µM; 88% of 2,300 active; in the data active = activation above about 11%;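 note: human hepatoma DPX-2 cells expressing full-length human PXR; 0% = DMSO and 100% = reference agonist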
Numbers without * were called inactive; nt = no result shown.

SMILES	GAA850 FXN act	MC4R ag barr	m5-HT2A agonist	AHR act	MC4R antag cAMP	AHR act confirm	PXR counter
COc1cc(/C=N/NC(=O)c2cccc(NC(=O)c3ccccc3)c2)ccc1O	-1.7	1.8	-9.2	99.5*	21.2	88.3*	nt
C[C@@H](NC(=O)C(=O)c1c[nH]c2ccccc12)c1ccccc1	0.7	1.6	0.5	6.7	15.2	nt	nt
CC1S/C(=C(\C#N)C(N)=O)N(c2ccc(F)cc2)C1=O (stereo not given)	-0.6	-1.0	-0.5	97.0*	-2.1	121.6*	14.6*
COc1ccccc1N1CCN(C(=O)[C@@H]2CCCN2C2=NS(=O)(=O)c3ccccc32)CC1	-2.2	1.6	-7.7	nt	12.3	nt	nt
Cn1c(NC(=O)/C=C/c2ccc(Cl)c(Cl)c2)cc(=O)n(C)c1=O	3.4	-1.9	3.6	22.2	2.0	nt	nt
COc1ccccc1-c1cnc(C(O)c2ccc(SC)cc2)[nH]1 (stereo not given)	1.1	-1.3	-1.3	nt	1.1	nt	nt
CC(/C=C/c1ccccc1)=N\Nc1nc(C)cc(C)n1	1.8	-2.3	-2.6	89.4*	0.1	39.4	27.6*
CCOc1cc(/C=C(/C#N)c2nc3ccccc3[nH]2)ccc1OCc1ccc(C(=O)O)o1	-1.6	-1.4	-1.6	16.1	-11.2	nt	nt
O=C(Nc1ccc(F)c(Cl)c1)c1ccc2sc([C@@H]3O[C@H](CO)[C@H](O)[C@H](O)[C@H]3O)nc2c1	0.9	0.8	-6.2	nt	13.6	nt	nt
COc1ccccc1NC(=O)Nc1cccnc1	-2.1	3.8	-1.3	122.2*	8.7	93.2*	nt
CC1CCN(Cc2c(C(=O)O)nnn2-c2nonc2N)CC1	2.3	-0.2	0.6	-0.8	8.1	nt	nt
COc1ccc2c(c1)c1ncn(CCN3CCCC3)c(=O)c1n2C	-2.1	-0.9	-5.9	3.2	1.0	nt	nt
CC(=O)N/C(=N/c1nc(C)cc(C)n1)Nc1ccc(NC(C)=O)cc1	-0.1	-1.3	4.4	14.7	8.6	nt	nt
COc1ccc(CCN(C)C(=O)CCCN2C(=O)c3cccc4cccc(c34)C2=O)cc1OC	3.1	-0.9	0.0	-2.1	14.6	nt	nt
O=C(/C=C\c1ccccc1)Nc1nccs1	-1.3	-1.8	-4.0	111.1*	-5.6	72.9*	20.7*
N#Cc1nc2ccccc2n1OCc1ccccc1	-1.4	0.4	-2.7	nt	-2.9	nt	nt
Brc1ccc(Nc2nc3ccccc3n3nnnc23)cc1	nt	nt	nt	94.3*	nt	107.6*	74.8*
COc1ccc(-c2ccc3c(c2)c(Sc2ccccc2)c(-c2ccccc2)n3C)cc1	nt	nt	1.9	nt	nt	nt	nt
Cc1[nH]n(C(N)=S)c(=O)c1N=Nc1ccc(Br)cc1	1.5	-2.9	-7.8	107.9*	-3.3	134.5*	39.5*
Sc1oc(-c2ccccc2)cc1C=Nc1ccccc1	3.0	-3.2	-1.3	79.5*	0.5	38.6	20.2*
O=C(N/N=C/C1CC2CCC1C2)c1c[nH]c2ccccc12 (stereo not given)	3.7	-0.2	0.8	86.8*	-1.8	18.9	5.1
COc1ccccc1-n1cc(-c2ccccc2)[nH]c1=S	-0.9	0.2	3.0	102.3*	-2.4	105.7*	48.5*
Cc1ccc(S(=O)(=O)NC(=O)C2(C)CCN2C(=O)CCc2ccc(Cl)cc2Cl)nc1 (stereo not given)	0.7	0.5	3.0	nt	3.6	nt	nt
CCOC(=O)c1c(NC(=O)C(C)OC(=O)c2ccc(NC(=O)CC#N)cc2)sc2c1CCCC2 (stereo not given)	0.4	1.5	2.5	6.3	16.3	nt	nt
